Reference: ChEMBL document CHEMBL4130512, “Design, synthesis and biological evaluation of novel α-hederagenin derivatives with anticancer activity” (Eur J Med Chem, 2017)
Values belong to the compound of their own block, whether it stands above or below them.

Tests used:
KB [1] = assay: Antiproliferative activity against human KB cells assessed as cell viability at 10 uM after 72 hrs by MTT assay relative to control; format: functional; conditions: read-out: Activity
Method in brief: (§1)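 Single-concentration MTT screen. Log-phase cells in DMEM with 10% FCS were treated for 72 h in 96-well plates. After MTT and DMSO, absorbance was read at 570 nm. Viability was calculated relative to control as mean ± SD of three independent experiments.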

MKN-45 [2] = assay: Antiproliferative activity against human MKN45 cells assessed as cell viability at 10 uM after 72 hrs by MTT assay relative to control; format: functional; conditions: MKN-45, 72 h, read-out: Activity; method in brief: as §1
BGC-823 = assay: Antiproliferative activity against human BGC823 cells after 72 hrs by MTT assay; format: functional, cell-based; conditions: BGC-823, 72 h
Method in brief: (§2)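 Cells grown in DMEM with 10% heat-inactivated FCS, penicillin and streptomycin, at 37°C in 5% CO₂, and used in log phase. Cells were seeded in 96-well plates and exposed to compound for 72 h. MTT was added, then DMSO, and OD was read at 570 nm. Survival rate was calculated and IC50 taken as 50% growth inhibition.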

MKN-45 [3] = assay: Cell cycle arrest in human MKN45 cells assessed as accumulation at G2/M-phase at 10 uM after 48 hrs by propidium iodide staining based flow cytometry (reference value: 19%); format: functional
Method in brief: (§3)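 MKN45 cells were plated at 2×10⁵ cells/well in 6-well plates and exposed for 24 and 48 h. Cells were harvested, fixed and stained with propidium iodide (50 µg/mL). DNA content was read by FACScan flow cytometry for phase distribution. The sub-G0/G1 fraction was taken as apoptotic.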

KB [4] = assay: Antiproliferative activity against human KB cells after 72 hrs by MTT assay; format: functional, cell-based; method in brief: as §2
MKN-45 [5] = assay: Cell cycle arrest in human MKN45 cells assessed as accumulation at S-phase at 10 uM after 24 hrs by propidium iodide staining based flow cytometry (reference value: 15%); format: functional; method in brief: as §3
MKN-45 [6] = assay: Cell cycle arrest in human MKN45 cells assessed as accumulation at G1-phase at 10 uM after 24 hrs by propidium iodide staining based flow cytometry (reference value: 67%); format: functional; method in brief: as §3
MKN-45 [7] = assay: Cell cycle arrest in human MKN45 cells assessed as accumulation at G2/M-phase at 10 uM after 24 hrs by propidium iodide staining based flow cytometry (reference value: 19%); format: functional; method in brief: as §3
MKN-45 [8] = assay: Cell cycle arrest in human MKN45 cells assessed as accumulation at S-phase at 10 uM after 48 hrs by propidium iodide staining based flow cytometry (reference value: 15%); format: functional; method in brief: as §3
AGS = assay: Antiproliferative activity against human AGS cells after 72 hrs by MTT assay; format: functional, cell-based; method in brief: as §2
MKN-45 [9] = assay: Cell cycle arrest in human MKN45 cells assessed as apoptotic cell accumulation at 10 uM after 24 hrs by propidium iodide staining based flow cytometry (reference value: 1.51%); format: functional; method in brief: as §3
MKN-45 [10] = assay: Cell cycle arrest in human MKN45 cells assessed as accumulation at G1-phase at 10 uM after 48 hrs by propidium iodide staining based flow cytometry (reference value: 67%); format: functional; method in brief: as §3
HeLa = assay: Antiproliferative activity against human HeLa cells after 72 hrs by MTT assay; format: functional, cell-based; method in brief: as §2
A549 = assay: Antiproliferative activity against human A549 cells after 72 hrs by MTT assay; format: functional, cell-based; conditions: A549, 72 h; method in brief: as §2
MKN-45 [11] = assay: Antiproliferative activity against human MKN45 cells after 72 hrs by MTT assay; format: functional, cell-based; conditions: MKN-45, 72 h; method in brief: as §2
MKN-45 [12] = assay: Cell cycle arrest in human MKN45 cells assessed as apoptotic cell accumulation at 10 uM after 48 hrs by propidium iodide staining based flow cytometry (reference value: 1.51%); format: functional; method in brief: as §3
[13] = Antiproliferative activity against human KBV cells after 72 hrs by MTT assay; format: functional, cell-based; method in brief: as §2

Compound: CC1(C)CC[C@]2(C(=O)OCc3ccccc3)CC[C@]3(C)C(=CC[C@@H]4[C@@]5(C)Cc6nccnc6[C@@](C)(COC(=O)CCC(=O)O)[C@@H]5CC[C@]43C)[C@@H]2C1
viability at 10 µM (KB [1]): 98% | viability at 10 µM (MKN-45 [2]): 70%

Compound: CC1(C)CC[C@]2(C(=O)OCc3ccccc3)CC[C@]3(C)C(=CC[C@@H]4[C@@]5(C)CCC(=O)[C@@](C)(COC(=O)c6ccccc6C(=O)Oc6ccc(CCO[N+](=O)[O-])cc6)[C@@H]5CC[C@]43C)[C@@H]2C1
viability at 10 µM (KB [1]): 86% | viability at 10 µM (MKN-45 [2]): 78%

Compound: CC1(C)CC[C@]2(C(=O)OCc3ccccc3)CC[C@]3(C)C(=CC[C@@H]4[C@@]5(C)CCC(=O)[C@@](C)(COC(=O)c6ccccc6C(=O)OCCc6ccc(OCCO[N+](=O)[O-])cc6)[C@@H]5CC[C@]43C)[C@@H]2C1
viability at 10 µM (KB [1]): 67% | viability at 10 µM (MKN-45 [2]): 89%

Compound: CC1(C)CC[C@]2(C(=O)OCc3ccccc3)CC[C@]3(C)C(=CC[C@@H]4[C@@]5(C)CCC(=O)[C@@](C)(COC(=O)CCC(=O)OCCc6ccc(OCCO[N+](=O)[O-])cc6)[C@@H]5CC[C@]43C)[C@@H]2C1
viability at 10 µM (KB [1]): 76% | viability at 10 µM (MKN-45 [2]): 93%

Compound: CC1(C)CC[C@]2(C(=O)OCc3ccccc3)CC[C@]3(C)C(=CC[C@@H]4[C@@]5(C)Cc6nccnc6[C@@](C)(COC(=O)c6ccccc6C(=O)Oc6ccc(CCO[N+](=O)[O-])cc6)[C@@H]5CC[C@]43C)[C@@H]2C1
viability at 10 µM (KB [1]): 49% | viability at 10 µM (MKN-45 [2]): 78%

Compound: CC1(C)CC[C@]2(C(=O)OCc3ccccc3)CC[C@]3(C)C(=CC[C@@H]4[C@@]5(C)CCC(=O)[C@@](C)(COC(=O)CCCCO[N+](=O)[O-])[C@@H]5CC[C@]43C)[C@@H]2C1
viability at 10 µM (KB [1]): 60% | viability at 10 µM (MKN-45 [2]): 54%

Compound: CC1(C)CC[C@]2(C(=O)OCc3ccccc3)CC[C@]3(C)C(=CC[C@@H]4[C@@]5(C)Cc6nccnc6[C@@](C)(COC(=O)CCC(=O)Nc6ccccc6N)[C@@H]5CC[C@]43C)[C@@H]2C1
viability at 10 µM (KB [1]): 57% | viability at 10 µM (MKN-45 [2]): 86%

Compound: CC1(C)CC[C@]2(C(=O)OCc3ccccc3)CC[C@]3(C)C(=CC[C@@H]4[C@@]5(C)CCC(OC(=O)CCCCO[N+](=O)[O-])[C@@](C)(COC(=O)CCCCO[N+](=O)[O-])[C@@H]5CC[C@]43C)[C@@H]2C1 (stereo partly drawn)
viability at 10 µM (KB [1]): 58% | viability at 10 µM (MKN-45 [2]): 97%

Compound: CC1(C)CC[C@]2(C(=O)OCc3ccccc3)CC[C@]3(C)C(=CC[C@@H]4[C@@]5(C)CCC(=O)[C@@](C)(COC(=O)CCC(=O)Oc6ccc(CCO[N+](=O)[O-])cc6)[C@@H]5CC[C@]43C)[C@@H]2C1
viability at 10 µM (KB [1]): 53% | viability at 10 µM (MKN-45 [2]): 100%

Compound: CC1(C)CC[C@]2(C(=O)OCc3ccccc3)CC[C@]3(C)C(=CC[C@@H]4[C@@]5(C)CCC(=O)[C@@](C)(COC(=O)CCCCCO[N+](=O)[O-])[C@@H]5CC[C@]43C)[C@@H]2C1
viability at 10 µM (KB [1]): 50% | viability at 10 µM (MKN-45 [2]): 75%

Compound: CC1(C)CC[C@]2(C(=O)OCc3ccccc3)CC[C@]3(C)C(=CC[C@@H]4[C@@]5(C)Cc6nccnc6[C@@](C)(CO)[C@@H]5CC[C@]43C)[C@@H]2C1
viability at 10 µM (KB [1]): 75% | viability at 10 µM (MKN-45 [2]): 77%

Compound: CC1(C)CC[C@]2(C(=O)OCc3ccccc3)CC[C@]3(C)C(=CC[C@@H]4[C@@]5(C)Cc6nccnc6[C@@](C)(COC(=O)c6ccccc6C(=O)OCCc6ccc(OCCO[N+](=O)[O-])cc6)[C@@H]5CC[C@]43C)[C@@H]2C1
viability at 10 µM (KB [1]): 55% | viability at 10 µM (MKN-45 [2]): 84%

Compound: CC1(C)CC[C@]2(C(=O)OCc3ccccc3)CC[C@]3(C)C(=CC[C@@H]4[C@@]5(C)CC/C(=N\O)[C@@](C)(CO)[C@@H]5CC[C@]43C)[C@@H]2C1
viability at 10 µM (KB [1]): 76% | viability at 10 µM (MKN-45 [2]): 64%

Compound: CC1(C)CC[C@]2(C(=O)OCc3ccccc3)CC[C@]3(C)C(=CC[C@@H]4[C@@]5(C)Cc6nccnc6[C@@](C)(COC(=O)CCCCCO[N+](=O)[O-])[C@@H]5CC[C@]43C)[C@@H]2C1
viability at 10 µM (KB [1]): 63% | viability at 10 µM (MKN-45 [2]): 84%

Compound: CC1(C)CC[C@]2(C(=O)OCc3ccccc3)CC[C@]3(C)C(=CC[C@@H]4[C@@]5(C)Cc6nccnc6[C@@](C)(COC(=O)CCCCO[N+](=O)[O-])[C@@H]5CC[C@]43C)[C@@H]2C1
viability at 10 µM (KB [1]): 59% | viability at 10 µM (MKN-45 [2]): 89%

IC50 (BGC-823): 52.1 µM | IC50 (KB [4]): 54.4 µM | IC50 (AGS): 36.1 µM | IC50 (HeLa): 54 µM | IC50 (A549): > 100 µM | IC50 (MKN-45 [11]): 53.7 µM
Compound: CC1(C)CC[C@]2(C(=O)O)CC[C@]3(C)C(=CC[C@@H]4[C@@]5(C)CC[C@H](O)[C@@](C)(CO)[C@@H]5CC[C@]43C)[C@@H]2C1 [HEDERAGENIN]
Activity (MKN-45 [3]): 25% | viability at 10 µM (KB [1]): 81% | viability at 10 µM (MKN-45 [2]): 75% | Activity (MKN-45 [5]): 14% | Activity (MKN-45 [6]): 69% | Activity (MKN-45 [7]): 17% | Activity (MKN-45 [8]): 12% | Activity (MKN-45 [9]): 1.44% | Activity (MKN-45 [10]): 63% | Activity (MKN-45 [12]): 5.87% | IC50 [13]: > 100 µM

Compound: CC1(C)CC[C@]2(C(=O)OCc3ccccc3)CC[C@]3(C)C(=CC[C@@H]4[C@@]5(C)CCC(OC(=O)CCCCCO[N+](=O)[O-])[C@@](C)(COC(=O)CCCCCO[N+](=O)[O-])[C@@H]5CC[C@]43C)[C@@H]2C1 (stereo partly drawn)
viability at 10 µM (KB [1]): 61% | viability at 10 µM (MKN-45 [2]): 85%

Compound: CC1(C)CC[C@]2(C(=O)OCc3ccccc3)CC[C@]3(C)C(=CC[C@@H]4[C@@]5(C)CCC(=O)[C@@](C)(COC(=O)c6ccccc6C(=O)O)[C@@H]5CC[C@]43C)[C@@H]2C1
viability at 10 µM (KB [1]): 51% | viability at 10 µM (MKN-45 [2]): 40%

Compound: CC1(C)CC[C@]2(C(=O)OCc3ccccc3)CC[C@]3(C)C(=CC[C@@H]4[C@@]5(C)CCC(=O)[C@@](C)(COC(=O)CCC(=O)Nc6ccccc6N)[C@@H]5CC[C@]43C)[C@@H]2C1
viability at 10 µM (KB [1]): 50% | viability at 10 µM (MKN-45 [2]): 99%

Compound: CC1(C)CC[C@]2(C(=O)OCc3ccccc3)CC[C@]3(C)C(=CC[C@@H]4[C@@]5(C)Cc6nccnc6[C@@](C)(COC(=O)CCC(=O)Oc6ccc(CCO[N+](=O)[O-])cc6)[C@@H]5CC[C@]43C)[C@@H]2C1
viability at 10 µM (KB [1]): 69% | viability at 10 µM (MKN-45 [2]): 100%

Compound: CC1(C)CC[C@]2(C(=O)OCc3ccccc3)CC[C@]3(C)C(=CC[C@@H]4[C@@]5(C)Cc6nccnc6[C@@](C)(COC(=O)CCC(=O)OCCc6ccc(OCCO[N+](=O)[O-])cc6)[C@@H]5CC[C@]43C)[C@@H]2C1
viability at 10 µM (KB [1]): 50% | viability at 10 µM (MKN-45 [2]): 93%

Compound: CC1(C)CC[C@]2(C(=O)OCc3ccccc3)CC[C@]3(C)C(=CC[C@@H]4[C@@]5(C)CCC(=O)[C@@](C)(COC(=O)CCC(=O)Nc6ccc(N)cc6)[C@@H]5CC[C@]43C)[C@@H]2C1
viability at 10 µM (KB [1]): 51% | viability at 10 µM (MKN-45 [2]): 92%

Compound: CC1(C)CC[C@]2(C(=O)OCc3ccccc3)CC[C@]3(C)C(=CC[C@@H]4[C@@]5(C)Cc6nccnc6[C@@](C)(COC(=O)c6ccccc6C(=O)O)[C@@H]5CC[C@]43C)[C@@H]2C1
viability at 10 µM (KB [1]): 81% | viability at 10 µM (MKN-45 [2]): 84%

Compound: CC1(C)CC[C@]2(C(=O)OCc3ccccc3)CC[C@]3(C)C(=CC[C@@H]4[C@@]5(C)CCC(=O)[C@@](C)(COC(=O)c6ccccc6C(=O)Nc6cccc(N)c6)[C@@H]5CC[C@]43C)[C@@H]2C1
viability at 10 µM (KB [1]): 62% | viability at 10 µM (MKN-45 [2]): 93%
